ChEMBL document CHEMBL3097988, “Synthesis and characterization of new N-(4-(4-chloro-1H-imidazol-1-yl)-3-methoxyphenyl)amide/sulfonamide derivatives as possible antimicrobial and antitubercular agents” (2014)
Converted amounts (≈) assume the structure as drawn.

These compounds were tested on Mycobacterium tuberculosis (assay: Antimicrobial activity against multi drug-resistant Mycobacterium tuberculosis after 7 days by resazurin assay). Details: 168 h.
Type: functional
Procedure, shortened: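 Resazurin microtitre assay. Cultures were grown in Middlebrook 7H9 with 10% OADC and added to fresh medium in 96-well plates. Test compounds came from 2 mg/mL DMF stocks, with DMF-only controls. Plates were incubated 7 days at 37 °C, then resazurin was added and read after 1 h at 37 °C. MIC was the lowest concentration preventing the blue-to-pink change.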
Work on COc1cc(NS(=O)(=O)C2(c3ccc(Cl)cc3)CC2)ccc1-n1cnc(Cl)c1 yielded an MIC of over 50 µg/mL. Compound COc1cc(NS(=O)(=O)c2ccccc2)ccc1-n1cnc(Cl)c1 has an MIC of 25 µg/mL (≈ 68.7 µM). COc1ccc(S(=O)(=O)Nc2ccc(-n3cnc(Cl)c3)c(OC)c2)cc1OC was tested, and the MIC was over 50 µg/mL. COc1cc(NS(=O)(=O)c2ccc([N+](=O)[O-])cc2)ccc1-n1cnc(Cl)c1 was tested, and the MIC was 6.25 µg/mL (≈ 15.3 µM). For COc1cc(NS(=O)(=O)c2cccc(C(C)C#N)c2)ccc1-n1cnc(Cl)c1 (centres undefined), the MIC was 25 µg/mL (≈ 60 µM). Work on COc1cc(NC(=O)c2ccccc2)ccc1-n1cnc(Cl)c1 yielded an MIC of 25 µg/mL (≈ 76.3 µM). Work on COc1cc(NC(=O)c2ccc([N+](=O)[O-])cc2)ccc1-n1cnc(Cl)c1 yielded an MIC of over 50 µg/mL. For COc1cc(NC(=O)c2cccc(C(C)C#N)c2)ccc1-n1cnc(Cl)c1 (centres undefined), the MIC was over 50 µg/mL. Compound COc1cc(NS(=O)(=O)c2ccc(Cl)cc2Cl)ccc1-n1cnc(Cl)c1 has an MIC of over 50 µg/mL. COc1cc(NS(=O)(=O)Cc2cccc(C(F)(F)F)c2)ccc1-n1cnc(Cl)c1 gave an MIC of over 50 µg/mL. COc1cc(NS(=O)(=O)c2ccco2)ccc1-n1cnc(Cl)c1 showed an MIC of 25 µg/mL (≈ 70.7 µM). Compound COc1cc(NS(=O)(=O)c2cc(F)cc(C(F)(F)F)c2)ccc1-n1cnc(Cl)c1 has an MIC of 6.25 µg/mL (≈ 13.9 µM). COc1cc(NS(=O)(=O)c2ccc(C(F)(F)F)cc2)ccc1-n1cnc(Cl)c1 showed an MIC of 6.25 µg/mL (≈ 14.5 µM). For COc1cc(NS(=O)(=O)c2cccc([N+](=O)[O-])c2Cl)ccc1-n1cnc(Cl)c1, the MIC was 25 µg/mL (≈ 56.4 µM). Work on COc1cc(NS(=O)(=O)c2c(F)ccc(C(F)(F)F)c2Cl)ccc1-n1cnc(Cl)c1 yielded an MIC of 6.25 µg/mL (≈ 12.9 µM). Compound COc1cc(F)c(S(=O)(=O)Nc2ccc(-n3cnc(Cl)c3)c(OC)c2)c(C(F)(F)F)c1 has an MIC of 25 µg/mL (≈ 52.1 µM). Compound COc1cc(NS(=O)(=O)c2cccs2)ccc1-n1cnc(Cl)c1 has an MIC of over 50 µg/mL. Work on COc1cc(NC(=O)c2ccc(Cl)cc2Cl)ccc1-n1cnc(Cl)c1 yielded an MIC of 25 µg/mL (≈ 63 µM). In the case of COc1cc(NC(=O)Cc2cccc(C(F)(F)F)c2)ccc1-n1cnc(Cl)c1, the MIC is reported as over 50 µg/mL. Work on COc1cc(NC(=O)c2ccco2)ccc1-n1cnc(Cl)c1 yielded an MIC of over 50 µg/mL. For COc1cc(NC(=O)c2cc(F)cc(C(F)(F)F)c2)ccc1-n1cnc(Cl)c1, the MIC was over 50 µg/mL. Compound COc1cc(NC(=O)c2ccc(C(F)(F)F)cc2)ccc1-n1cnc(Cl)c1 has an MIC of over 50 µg/mL. COc1cc(NC(=O)c2cccc([N+](=O)[O-])c2Cl)ccc1-n1cnc(Cl)c1 showed an MIC of over 50 µg/mL. Compound COc1cc(NC(=O)c2c(F)ccc(C(F)(F)F)c2Cl)ccc1-n1cnc(Cl)c1 has an MIC of 25 µg/mL (≈ 55.8 µM). Work on COc1cc(F)c(C(=O)Nc2ccc(-n3cnc(Cl)c3)c(OC)c2)c(F)c1 yielded an MIC of over 50 µg/mL. COc1cc(NC(=O)c2cccs2)ccc1-n1cnc(Cl)c1 showed an MIC of over 50 µg/mL. COc1cc(NC(=O)C2(c3ccc(Cl)cc3)CC2)ccc1-n1cnc(Cl)c1 showed an MIC of 25 µg/mL (≈ 62.1 µM). Work on NNC(=O)c1ccncc1 [ISONIAZID] yielded an MIC of 12.5 µg/mL (≈ 91.1 µM). For CO[C@H]1/C=C/O[C@@]2(C)Oc3c(C)c(O)c4c(O)c(c(/C=N/N5CCN(C)CC5)c(O)c4c3C2=O)NC(=O)/C(C)=C\C=C\[C@H](C)[C@H](O)[C@@H](C)[C@@H](O)[C@@H](C)[C@H](OC(C)=O)[C@@H]1C [RIFAMPIN], the MIC was 25 µg/mL (≈ 30.4 µM).
